In ChEMBL document CHEMBL1764979, “Nucleoside transport inhibitors: structure-activity relationships for pyrimido[5,4-d]pyrimidine derivatives that potentiate pemetrexed cytotoxicity in the presence of α1-acid glycoprotein” (J Med Chem, 2011):
The source made the active and inactive calls. The rule behind the calls is not given here.

What was measured:
[1] = system: COR-L23; experiment: Inhibition of ENT-mediated [3H]thymidine incorporation in human COR-L23 cells at 0.1 uM by liquid scintillation counting; assay type: cell-based
Outline: (§1)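 Log-phase COR-L23 cells were seeded at 2 × 10^4/well, left overnight, PBS-washed and given serum-free medium with inhibitor. 3H-TdR was added (final 100 nM, 6.2 GBq/mmol) for 2 h at 37 °C. Cells were washed in ice-cold PBS, lysed in 0.5 M NaOH for 30 min, harvested onto glass-fibre filters with TCA/water/MeOH rinses, and scintillation counted. Mean ± SD of three independent experiments.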

[2] = Inhibition of ENT-mediated [3H]thymidine incorporation in human COR-L23 cells by liquid scintillation counting; assay type: cell-based; settings: COR-L23, 2 h; outline: as §1
[3] = system: COR-L23; experiment: Inhibition of ENT-mediated [3H]thymidine incorporation in human COR-L23 cells at 1 uM by liquid scintillation counting; assay type: cell-based; outline: as §1
[4] = system: COR-L23; experiment: Potentiation of pemetrexed-induced growth inhibitory activity in human COR-L23 cells at 1 uM by SRB assay in presence of thymidine and hypoxanthine; assay type: functional; parameters: scale not given: the % may be the effect or the level left
Outline: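 COR-L23 cells in RPMI 1640 with 10% FCS were seeded at 1 × 10^3/well and allowed to attach overnight. They were then given pemetrexed 200 nM, ± TdR 1 μM and HPX 10 μM (1% DMSO), ± inhibitor 1 μM, for three doublings, then fixed and read by SRB. % reversal = (growth arrest with pemetrexed + TdR/HPX + inhibitor)/(growth arrest with pemetrexed alone) × 100. Three independent experiments.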

[5] = Chemical stability of the compound; assay type: physicochemical
[6] = system: L1210; settings: Mus musculus, at 1 µM;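 also: uptake of tritiated thymidine through ENT transporters, counted by liquid scintillation, with alpha1-acid glycoprotein added at 5 mg/ml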
[7] = system: L1210; experiment: Inhibition of ENT-mediated [3H]thymidine incorporation in mouse L1210 cells at 1 uM by liquid scintillation counting; assay type: cell-based; settings: in the assay text read “transport” for “incorporation”
Outline: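 3H-TdR transport into murine L1210 leukaemia cells with inhibitor at 1.0 μM, tested with and without AGP (5 mg/mL). Mean and SD of three independent experiments.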

[8] = Aqueous solubility of the compound; assay type: physicochemical; settings: buffer

COc1ccc(CNc2nc(NCC(C)OC(=O)Nc3ccccc3)nc3c(NCc4ccc(OCCN5CCOCC5)c(OC)c4)nc(NCC(C)O)nc23)cc1OC (centres undefined)
inhibition [1]: 80%
IC50 [2]: 22 nM
inhibition [3]: 97%
Activity [4]: >100%

COc1ccc(CNc2nc(NC[C@H](C)O)nc3c(NCc4ccc(OC)c(OC)c4)nc(NC[C@H](C)O)nc23)cc1OC
inhibition [1]: 68%
IC50 [2]: 31 nM
inhibition [3]: 93%

COc1ccc(CNc2nc(NCC(C)OC(=O)Nc3ccccc3)nc3c(NCc4ccc(OC)c(OC)c4)nc(NCC(O)CO)nc23)cc1OC (centres undefined)
inhibition [1]: 69%
IC50 [2]: 10 nM
inhibition [3]: 91%
Activity [4]: >100%

COc1ccc(CNc2nc(NCC(C)OP(=O)(O)O)nc3c(NCc4ccc(OC)c(OC)c4)nc(NCC(C)OC(=O)Nc4ccccc4)nc23)cc1OC (centres undefined)
inhibition [1]: 53%
IC50 [2]: 218 nM
inhibition [3]: 75%
Stability [5]: Unstable

COc1ccc(CNc2nc(NCC(C)OC(=O)CCC(=O)O)nc3c(NCc4ccc(OC)c(OC)c4)nc(NCC(C)O)nc23)cc1OC (centres undefined)
inhibition [6]: Active

CCOC(=O)[C@H](C)NC(=O)OC(C)CNc1nc(NCc2ccc(OC)c(OC)c2)c2nc(NCC(C)O)nc(NCc3ccc(OC)c(OC)c3)c2n1 (some centres undefined)
inhibition [1]: 39%
IC50 [2]: 435 nM
inhibition [3]: 68%
Stability [5]: Unstable

COc1ccc(CNc2nc(NCC(C)OC(=O)Nc3ccc([N+](=O)[O-])cc3)nc3c(NCc4ccc(OC)c(OC)c4)nc(NCC(C)O)nc23)cc1OC (centres undefined)
inhibition [6]: Active
inhibition [1]: 84%
IC50 [2]: 60 nM
inhibition [3]: 96%
inhibition [7]: Active
Stability [5]: Stable
Activity [4]: >100%

COc1ccc(CNc2nc(NCC(C)OC(=O)Nc3ccccc3)nc3c(NCc4ccc(OC)c(OC)c4)nc(NCC(C)OC(=O)CCC(=O)O)nc23)cc1OC (centres undefined)
inhibition [1]: 75%
IC50 [2]: 7 nM
inhibition [3]: 94%
Stability [5]: Unstable
Activity [4]: >100%

OCCN(CCO)c1nc(N2CCCCC2)c2nc(N(CCO)CCO)nc(N3CCCCC3)c2n1 [DIPYRIDAMOLE]
inhibition [1]: 78%
IC50 [2]: 15 nM
inhibition [3]: 96%
Activity [4]: >100%

C=CCOc1ccc(CNc2nc(NCC(C)O)nc3c(NCc4ccc(OC)c(OC)c4)nc(NCC(C)O)nc23)cc1OC (centres undefined)
inhibition [1]: 81%
IC50 [2]: 14 nM
inhibition [3]: 96%

COc1ccc(CNc2nc(NCC(C)O)nc3c(NCc4ccc(OC)c(OC)c4)nc(NCC(C)O)nc23)cc1OC (centres undefined)
inhibition [6]: Active
inhibition [1]: 66%
IC50 [2]: 26 nM
inhibition [3]: 90%
inhibition [7]: > 90%
Stability [5]: Stable
Activity [4]: >100%

COc1ccc(CNc2nc(NCC(C)OC(=O)[C@@H](N)C(C)C)nc3c(NCc4ccc(OC)c(OC)c4)nc(NCC(C)O)nc23)cc1OC.Cl (some centres undefined)
inhibition [1]: 64%
IC50 [2]: 39 nM
inhibition [3]: 89%
Activity [4]: >100%

COc1ccc(NC(=O)OC(C)CNc2nc(NCc3ccc(OC)c(OC)c3)c3nc(NCC(C)O)nc(NCc4ccc(OC)c(OC)c4)c3n2)cc1 (centres undefined)
inhibition [1]: 84%
IC50 [2]: 4 nM
inhibition [3]: 98%
Stability [5]: Stable
Activity [4]: >100%

COc1ccc(NC(=O)OC(C)CNc2nc(NCc3ccc(OC)c(OC)c3)c3nc(NCC(C)OC(=O)Nc4ccc(OC)cc4)nc(NCc4ccc(OC)c(OC)c4)c3n2)cc1 (centres undefined)
Stability [5]: Stable

CCOC(=O)[C@H](Cc1ccccc1)NC(=O)OC(C)CNc1nc(NCc2ccc(OC)c(OC)c2)c2nc(NCC(C)OC(=O)N[C@@H](Cc3ccccc3)C(=O)OCC)nc(NCc3ccc(OC)c(OC)c3)c2n1 (some centres undefined)
solubility [8]: Insoluble
Stability [5]: Unstable

COc1ccc(CNc2nc(NCC(C)OC(=O)[C@@H](N)C(C)C)nc3c(NCc4ccc(OC)c(OC)c4)nc(NCC(C)OC(=O)Nc4ccccc4)nc23)cc1OC (some centres undefined)
inhibition [1]: 68%
IC50 [2]: 44 nM
inhibition [3]: 92%
Activity [4]: >100%

COc1ccc(CNc2nc(NCC(C)OC(=O)Nc3ccccc3)nc3c(NCc4ccc(OC)c(OC)c4)nc(NCC(C)OC(=O)Nc4ccccc4)nc23)cc1OC (centres undefined)
Stability [5]: Stable

CCOC(=O)CNC(=O)OC(C)CNc1nc(NCc2ccc(OC)c(OC)c2)c2nc(NCC(C)OC(=O)NCC(=O)OCC)nc(NCc3ccc(OC)c(OC)c3)c2n1 (centres undefined)
inhibition [7]: > 90%
Stability [5]: Unstable

COc1ccc(CNc2nc(NCC(C)OC(=O)Nc3ccc([N+](=O)[O-])cc3)nc3c(NCc4ccc(OC)c(OC)c4)nc(NCC(C)OC(=O)Nc4ccc([N+](=O)[O-])cc4)nc23)cc1OC (centres undefined)
inhibition [7]: inactive
Stability [5]: Stable

COc1ccc(CNc2nc(NCC(C)OC(=O)[C@@H](NC(=O)OC(C)(C)C)C(C)C)nc3c(NCc4ccc(OC)c(OC)c4)nc(NCC(C)O)nc23)cc1OC (some centres undefined)
inhibition [6]: inactive

CCOC(=O)[C@H](C)NC(=O)OC(C)CNc1nc(NCc2ccc(OC)c(OC)c2)c2nc(NCC(C)OC(=O)N[C@@H](C)C(=O)OCC)nc(NCc3ccc(OC)c(OC)c3)c2n1 (some centres undefined)
solubility [8]: Insoluble
Stability [5]: Unstable

COc1ccc(CNc2nc(NCC(C)OC(=O)[C@@H](NC(=O)OC(C)(C)C)C(C)C)nc3c(NCc4ccc(OC)c(OC)c4)nc(NCC(C)OC(=O)[C@@H](NC(=O)OC(C)(C)C)C(C)C)nc23)cc1OC (some centres undefined)
inhibition [6]: inactive

COC(=O)[C@@H](NC(=O)OC(C)CNc1nc(NCc2ccc(OC)c(OC)c2)c2nc(NCC(C)O)nc(NCc3ccc(OC)c(OC)c3)c2n1)C(C)C (some centres undefined)
inhibition [1]: 79%
IC50 [2]: 7 nM
inhibition [3]: 95%
Stability [5]: Unstable

COc1ccc(CNc2nc(NCC(C)OC(=O)[C@@H](N)C(C)C)nc3c(NCc4ccc(OC)c(OC)c4)nc(NCC(C)OC(=O)[C@@H](N)C(C)C)nc23)cc1OC.Cl.Cl (some centres undefined)
inhibition [6]: Active
inhibition [1]: 59%
IC50 [2]: 70 nM
inhibition [3]: 87%
Activity [4]: >100%

COc1ccc(CNc2nc(NCC(C)OC(=O)Nc3ccc(C(F)(F)F)cc3)nc3c(NCc4ccc(OC)c(OC)c4)nc(NCC(C)O)nc23)cc1OC (centres undefined)
inhibition [6]: Active
inhibition [1]: 75%
IC50 [2]: 67 nM
inhibition [3]: 93%
inhibition [7]: Active
Stability [5]: Stable
Activity [4]: >100%

COc1ccc(CNc2nc(NCC(C)OC(=O)Nc3ccc(C(F)(F)F)cc3)nc3c(NCc4ccc(OC)c(OC)c4)nc(NCC(C)OC(=O)Nc4ccc(C(F)(F)F)cc4)nc23)cc1OC (centres undefined)
inhibition [7]: inactive
Stability [5]: Stable

COc1ccc(CNc2nc(NCC(C)OC(=O)Nc3ccccc3)nc3c(NCc4ccc(OC)c(OC)c4)nc(NCC(C)O)nc23)cc1OC (centres undefined)
inhibition [6]: Active
inhibition [1]: 81%
IC50 [2]: 8 nM
inhibition [3]: 97%
inhibition [7]: Active
Stability [5]: Stable
Activity [4]: >100%

CCOC(=O)CNC(=O)OC(C)CNc1nc(NCc2ccc(OC)c(OC)c2)c2nc(NCC(C)O)nc(NCc3ccc(OC)c(OC)c3)c2n1 (centres undefined)
inhibition [6]: Active
inhibition [1]: 85%
IC50 [2]: 59 nM
inhibition [3]: 94%
inhibition [7]: > 90%
Stability [5]: Unstable

CCOC(=O)[C@H](Cc1ccccc1)NC(=O)OC(C)CNc1nc(NCc2ccc(OC)c(OC)c2)c2nc(NCC(C)O)nc(NCc3ccc(OC)c(OC)c3)c2n1 (some centres undefined)
Stability [5]: Unstable

COc1ccc(CNc2nc(NCC(C)OC(=O)CCC(=O)O)nc3c(NCc4ccc(OC)c(OC)c4)nc(NCC(C)OC(=O)CCC(=O)O)nc23)cc1OC (centres undefined)
inhibition [6]: inactive
